Source: ChEMBL document CHEMBL1142666, “Novel [2',5'-bis-O-(tert-butyldimethylsilyl)-beta-D-ribofuranosyl]- 3'-spiro-5''-(4''-amino-1'',2''-oxathiole-2'',2" -dioxide) derivatives with anti-HIV-1 and anti-human-cytomegalovirus activity” (J Med Chem, 2005)
pEC50: −log10 of the molar value.

Assays:
Conditions in all cases: Homo sapiens
HEL [1] = experiment: Effective concentration required to inhibit HCMV AD-169 in HEL Cells; assay type: functional, cell-based
In short: (§1)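 Confluent HEL cells infected with HCMV at 100 PFU/well. After 1-2 h, residual virus removed and MEM with 2% inactivated FCS added, with compound in duplicate at 5-fold dilution steps. After 7 days at 37 °C in 5% CO2, cells fixed with ethanol and Giemsa-stained; plaques or CPE scored microscopically. IC50 interpolated graphically; mean of two independent experiments.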

MT4 [2] = experiment: Effective concentration required to inhibit HIV-2 ROD in MT-4 cell culture; assay type: functional, cell-based
In short: (§2)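 MT-4 cells (3 × 10^5/mL) infected at ~100 CCID50/mL and mixed with compound dilutions. Cytopathicity read by trypan blue exclusion at day 5. EC50 = concentration giving 50% protection against virus-induced loss of viability.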

CCRF-CEM [3] = experiment: Effective concentration required to inhibit HIV-2 ROD in CEM cell culture; assay type: functional, cell-based
In short: (§3)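 CEM cells (4 × 10^5/mL) infected at ~100 CCID50/mL and mixed with compound dilutions. Giant cell formation scored microscopically at day 4. EC50 = concentration inhibiting virus-induced cytopathicity by 50%.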

MT4 [4] = experiment: Cytostatic concentration required to inhibit MT-4 cell proliferation; assay type: functional
In short: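 Mock-infected MT-4 cells (3 × 10^5/mL) incubated with compound dilutions for 5 days. Viable cells counted by trypan blue exclusion. CC50 = concentration reducing viable MT-4 cell number by 50%.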

HEL [5] = experiment: Minimal cytotoxic concentration required to cause microscopically visible alteration of cell morphology in HEL Cells; assay type: functional
In short: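 Uninfected HEL cells exposed to compound. Minimum cytotoxic concentration is the lowest level giving a microscopically detectable change in cell morphology.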

HEL [6] = experiment: Effective concentration required to inhibit HCMV Davis in HEL Cells; assay type: functional, cell-based; in short: as §1
HEL [7] = experiment: Cytostatic concentration required to inhibit HEL cell proliferation; assay type: functional
In short: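 HEL fibroblasts seeded at 5 × 10^3 cells/well and grown 24 h, then given compound in duplicate. After 3 days at 37 °C in 5% CO2, cell number read on a Coulter counter. CC50 = concentration reducing cell growth by 50%.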

CCRF-CEM [8] = experiment: Cytostatic concentration required to inhibit CEM cell proliferation; assay type: functional
In short: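 CEM cells, mock-infected, grown with serial compound dilutions for 4 days. CC50 taken as the concentration that inhibits CEM cell proliferation by 50%.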

CCRF-CEM [9] = experiment: Effective concentration required to inhibit HIV-1 IIIB in CEM cell culture; assay type: functional, cell-based; in short: as §3
MT4 [10] = experiment: Effective concentration required to inhibit HIV-1 IIIB in MT-4 cell culture; assay type: functional, cell-based; in short: as §2
CCRF-CEM [11] = experiment: Cytostatic concentration of the cell proliferation; assay type: functional

Row | SMILES | pEC50 (HEL [1]) | pEC50 (CCRF-CEM [3]) | pEC50 (HEL [6]) | pEC50 (CCRF-CEM [9]) | pEC50 (MT4 [2]) | CC50 (MT4 [4]) [µM] | MCC (HEL [5]) [µM] | CC50 (HEL [7]) [µM] | CC50 (CCRF-CEM [8]) [µM] | pEC50 (MT4 [10]) | CC50 (CCRF-CEM [11]) [µM]
1 | CCOC(=O)CNC(=O)NC1=CS(=O)(=O)O[C@@]12[C@@H](CO[Si](C)(C)C(C)(C)C)O[C@@H](n1cc(C)c(=O)n(C)c1=O)[C@@H]2O[Si](C)(C)C(C)(C)C | < 5.49 | < 5.70 | < 5.49 | < 5.70 | < 5.70 | 3.78 | 16 | 13 | 5.02 | < 5.70 | 
2 | Cc1cn([C@@H]2O[C@H](CO[Si](C)(C)C(C)(C)C)[C@@]3(OS(=O)(=O)C=C3NCCC(N)=O)[C@H]2O[Si](C)(C)C(C)(C)C)c(=O)n(C)c1=O | < 4.80 | < 5.00 | 4.54 | 5.30 | < 5.00 | 20 | ≥ 80 | 14.8 |  | < 5.00 | 21
3 | Cc1cn([C@@H]2O[C@H](CO[Si](C)(C)C(C)(C)C)[C@@]3(OS(=O)(=O)C=C3NCC(N)=O)[C@H]2O[Si](C)(C)C(C)(C)C)c(=O)n(C)c1=O | < 5.49 | < 5.70 | < 5.49 | < 5.70 | < 5.00 | 14.9 | 16 | 13.5 | 14.6 | < 5.00 | 

Continued, in another order:

Row | pEC50 (HEL [1]) | pEC50 (CCRF-CEM [3]) | pEC50 (HEL [6]) | pEC50 (CCRF-CEM [9]) | SMILES | pEC50 (MT4 [2]) | CC50 (MT4 [4]) [µM] | MCC (HEL [5]) [µM] | CC50 (HEL [7]) [µM] | CC50 (CCRF-CEM [8]) [µM] | pEC50 (MT4 [10]) | CC50 (CCRF-CEM [11]) [µM]
4 | 5.19 | < 5.00 | 5.19 | 7.55 | Cc1cn([C@@H]2O[C@H](CO[Si](C)(C)C(C)(C)C)[C@@]3(OS(=O)(=O)C=C3NC(=O)C(N)=O)[C@H]2O[Si](C)(C)C(C)(C)C)c(=O)n(C)c1=O | < 5.70 | 9.59 | ≥ 16 | 14.5 | 9.96 | 7.24 | 
5 | 3.60 | < 5.40 | 3.75 | 7.22 | COC(=O)C(=O)NC1=CS(=O)(=O)O[C@@]12[C@@H](CO[Si](C)(C)C(C)(C)C)O[C@@H](n1cc(C)c(=O)n(C)c1=O)[C@@H]2O[Si](C)(C)C(C)(C)C | < 5.40 | 10.3 | > 400 | > 200 | 5.57 | 7.10 | 
